# Article PMC3604071 (Nature chemical biology, 2013)
# Entries after “also recorded” stand apart in the source; their conditions may differ.
# T1: Porcupine (Mus musculus, UniProt Q9JJJ7)
# T1 sequence (Q9JJJ7 1-461): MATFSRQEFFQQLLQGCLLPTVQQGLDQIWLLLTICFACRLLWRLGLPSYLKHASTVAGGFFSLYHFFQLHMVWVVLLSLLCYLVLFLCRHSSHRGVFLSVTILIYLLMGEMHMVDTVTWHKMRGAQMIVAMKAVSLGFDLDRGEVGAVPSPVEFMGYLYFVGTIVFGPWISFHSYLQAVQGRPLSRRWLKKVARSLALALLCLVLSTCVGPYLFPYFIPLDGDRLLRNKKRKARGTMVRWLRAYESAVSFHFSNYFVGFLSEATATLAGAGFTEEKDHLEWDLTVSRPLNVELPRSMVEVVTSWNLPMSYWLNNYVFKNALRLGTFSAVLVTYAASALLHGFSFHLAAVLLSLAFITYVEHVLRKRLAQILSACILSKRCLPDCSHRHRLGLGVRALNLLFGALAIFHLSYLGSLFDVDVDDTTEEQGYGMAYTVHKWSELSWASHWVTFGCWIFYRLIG
# B1: Noggin: the BMP inhibitor Noggin (protein, UniProt Q13253 28-232, looked up)
# Noggin: QHYLHIRPAPSDNLPLVDLIEHPDPIFDPKEKDLNETLLRSLLGGHYDPGFMATSPPEDRPGGGGGAAGGAEDLAELDQLLRQRPSGAMPSEIKGLEFSEGLAQGKKQRLSKKLRRKLQMWLWSQTFCPVLYAWNDLGSRFWPRYVKVGSCFSKRSCSVPEGMVCKPSKSVHLTVLRWRCQRRGGQRCGWIPIQYPIISECKCSC
# Experiments:
# [1] = tested on: Shh signaling (Gli1 activation) in NIH 3T3 cells; assay: Gli-responsive luciferase reporter assay in Shh-transfected NIH 3T3 cells; type: cell-based; settings: for Gli-responsive luciferase activation (FL/RL ratio): NIH 3T3 cells cotransfected with Shh, 10 μM, 24 h
# Procedure, shortened: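 NIH 3T3 cells cotransfected with pRL-TK, 8XGliBS-firefly luciferase (or mutant reporter) and Shh plasmids. Seeded 24 h later at 1×10^6 cells/well and grown to confluence. Treated 24 h with DMSO or 10 μM test compound. Firefly and Renilla luciferase measured in lysates; FL/RL ratio normalized to DMSO-treated cells.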
# palmitoylation of H-Ras = assay: H-Ras palmitoylation in COS-1 cells; type: cell-based; settings: COS-1 cells expressing H-Ras N17
# Procedure, shortened: (§1)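 COS-1 cells co-transfected with Shh and HA-Hhat plus H-Ras or Fyn. Test compound or DMSO was added the night before or at the start of serum starvation. Cells were starved 1 h in DMEM with 2% dialyzed FCS, then labeled with 15–30 μCi/ml 125I-iodo-palmitate for 4 h at 37°C. Lysates in RIPA were cleared at 100,000xg, immunoprecipitated 16 h at 4°C, run on 12.5% SDS-PAGE and phosphorimaged. Duplicates, repeated ≥3 times.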
# [2] = tested on: Gli1 activation in Shh Light II cells; assay: Gli luciferase reporter assay in Shh Light II cells; type: cell-based; settings: 10 μM RU-SKI 43, 24 h
# Procedure, shortened: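 Shh Light II cells (stable Gli1 luciferase reporter) grown to confluence, moved to 0.5% serum medium, and exposed 24 h to DMSO or 10 μM test compound, with or without 100 nM SAG or 1 μg/mL Shh (C24II). Dual firefly/Renilla luciferase read in lysates. FL/RL ratio normalized to cells given DMSO or compound alone; experiment done at least twice.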
# myristoylation of c-Src = assay: c-Src myristoylation in COS-1 cells; type: cell-based; settings: COS-1 cells expressing c-Src
# Procedure, shortened: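 COS-1 cells were transfected with Shh, HA-Hhat and Src, with test compound or DMSO added the night before or at the start of starvation. After 1 h starvation in DMEM with 2% dialyzed FCS, 30 μCi/ml 125I-iodo-tridecanoate was added for 4 h at 37°C. RIPA lysates were cleared at 100,000xg, immunoprecipitated overnight at 4°C, resolved on 12.5% SDS-PAGE and quantified by phosphorimager. Duplicates, ≥3 repeats.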
# [3] = tested on: Hhat-mediated Shh palmitoylation in COS-1 cells; assay: Shh palmitoylation in COS-1 cells; type: cell-based
# Procedure, shortened: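 COS-1 cells transfected with Shh and HA-Hhat given test compound or DMSO overnight or from the start of […] serum starvation (DMEM, 2% dialyzed FCS). Labeled 4 h at 37°C with 15–30 μCi/ml 125I-iodo-palmitate. Lysed in RIPA, ultracentrifuged, immunoprecipitated 16 h at 4°C, SDS-PAGE with western blot and phosphorimaging. Duplicates, repeated at least three times.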
# [4] = tested on: paracrine Shh signaling in C3H10T1/2 cells; assay: C3H10T1/2 alkaline phosphatase reporter assay; type: cell-based
# Procedure, shortened: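 C3H10T1/2 reporter cells and COS-1 cells transfected with HA-Hhat and Shh plasmids plated alone or cocultured (4:1), 24 h at 37°C. Medium then switched to DMSO or 10 μM test compound for 72 h, with re-addition at 48 h. Alkaline phosphatase measured in lysates with a fluorogenic FDP substrate kit, read over 30 min at 5-min intervals; mean ± SD, n=3.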
# palmitoylation of Fyn = assay: Fyn palmitoylation in COS-1 cells; type: cell-based; settings: COS-1 cells expressing Fyn
# Procedure, shortened: as §1
# Hhat = Hhat (Homo sapiens, UniProt Q5VTY9); assay: RU-SKI 43 inhibition kinetics with purified Hhat and ShhN; type: biochemical; settings: Ki with respect to 125I-iodo-palmitoylCoA, noncompetitive inhibitor; purified Hhat, 125I-iodo-palmitoylCoA titrated, 38μM ShhN
# [5] = tested on: Shh signaling in SuFu−/− cells; assay: Gli luciferase reporter assay in SuFu-/- cells; type: cell-based, murine; settings: 10 μM, 24h
# Procedure, shortened: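 SuFu−/− mouse embryonic fibroblasts transfected with wild-type or mutant 8XGliBS-firefly luciferase plus pRL-TK Renilla plasmids. Reseeded 24 h later, grown to confluence, then given DMSO or 10 μM test compound for 24 h. Dual luciferase measured in lysates as FL/RL ratio; mean ± SD (n=2–4), experiment run at least twice.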
# [6] = tested on: Shh and Hhat in COS-1 cells; assay: Shh autoprocessing, Shh/Hhat levels and localization in COS-1 cells; type: cell-based; settings: 10µM, 5h
# Procedure, shortened: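 COS-1 cells were transfected with Shh and HA-Hhat and reseeded on coverslips after 24 h. A day later they were fixed in 4% paraformaldehyde for 20 min and permeabilized with 0.2% Triton X-100. After blocking in 3% BSA, cells took rabbit anti-Shh (1:100) and mouse anti-HA (1:200) for 1 h, then Alexa-conjugated secondaries and Hoechst for 45 min. Confocal imaging at 63X: 5–10 images per slide, ≥2 slides per condition, three experiments. Protein levels by Western blot.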
# Porcupine = target: T1, Porcupine; assay: Wnt3a fatty acylation by Porcupine in L Wnt-3a cells; type: cell-based; settings: Mouse L Wnt-3a cells, FLAG-Porcupine
# Procedure, shortened: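 Mouse L-Wnt3a cells transfected with 6 μg FLAG-Porcupine or empty vector. After 48 h, serum-starved 3 h in DMEM with 2% dialyzed FCS plus DMSO, 10 μM test compound or 100 nM reference Porcupine inhibitor. Labeled 6 h with 40 μCi 125I-iodo-pentadecanoate. Wnt3a and FLAG-Porcupine immunoprecipitated 16 h at 4°C, then SDS-PAGE, western blot, phosphorimaging. Duplicates, repeated three times.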
# [7] = Half-life in mouse plasma after IV administration; type: in vivo
# Hhat, sequence (Q5VTY9 whole entry): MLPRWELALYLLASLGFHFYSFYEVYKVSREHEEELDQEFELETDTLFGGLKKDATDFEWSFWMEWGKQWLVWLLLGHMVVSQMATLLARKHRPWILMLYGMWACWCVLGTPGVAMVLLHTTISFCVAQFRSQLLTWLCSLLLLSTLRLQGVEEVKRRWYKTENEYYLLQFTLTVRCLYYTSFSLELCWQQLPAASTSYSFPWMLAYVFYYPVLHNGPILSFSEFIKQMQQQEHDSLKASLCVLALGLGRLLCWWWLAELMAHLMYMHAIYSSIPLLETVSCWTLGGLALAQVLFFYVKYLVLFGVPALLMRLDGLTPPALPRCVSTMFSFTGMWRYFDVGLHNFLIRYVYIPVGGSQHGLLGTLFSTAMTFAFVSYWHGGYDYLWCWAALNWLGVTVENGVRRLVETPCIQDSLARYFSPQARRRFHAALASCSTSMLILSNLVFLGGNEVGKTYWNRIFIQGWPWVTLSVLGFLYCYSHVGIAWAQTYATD
molecule,measurement,setting,value
"Cc1c(C(=O)Nc2ccc(N3C[C@@H](C)O[C@@H](C)C3)nc2)cccc1-c1ccc(OC(F)(F)F)cc1 [LDE225, reference compound]",Gli-responsive luciferase activation (FL/RL ratio),[1],blocked luciferase activation
"CCC(C)CNCC(=O)N1CCc2sccc2C1COc1cccc(C)c1 (stereo not shown) [RU-SKI 43, 2-((2-methylbutyl)amino)-1-(4-((m-tolyloxy)methyl)-6,7-dihydrothieno[3,2-c]pyridin-5(4H)-yl)ethanone]",Palmitoylation of H-Ras,palmitoylation of H-Ras,Neither palmitoylation of H-Ras and Fyn nor myristoylation of c-Src was affected
same,Effect on activation of Gli1 by SAG,[2]; 100 nM SAG,does not affect exogenous Shh pathway activation; also recorded: no effect
same,Effect on activation of Gli1 by recombinant Shh (C24II),[2]; 1μg/mL Shh (C24II),does not affect exogenous Shh pathway activation; also recorded: no effect
same,Myristoylation of c-Src,myristoylation of c-Src,Neither palmitoylation of H-Ras and Fyn nor myristoylation of c-Src was affected
same,Inhibition of Shh palmitoylation in cells,"[3]; COS-1 cells expressing HA-Hhat and Shh, 0, 10 or 20 μM, 5 h",Dose-dependent inhibition
same,Radiolabel incorporation into ShhN in cells,"[3]; COS-1 cells expressing HA-Hhat and Shh, 25 μM compound, 16 h",strongly inhibited
same,Palmitoylation of Shh by endogenous Hhat,"[3]; COS-1 cells transfected with Shh only, 10 µM",inhibited
same,Effect of Hhat overexpression on inhibition of Shh palmitoylation,"[3]; transfected COS-1 cells, increasing amounts of Hhat, 10µM",reduced the ability of RU-SKI 43 to inhibit Shh palmitoylation
same,Effect of Porcupine overexpression on inhibition of Shh palmitoylation,"[3]; transfected COS-1 cells, increasing amounts of Porcupine, 10µM",no effect
same,Alkaline phosphatase (AP) activity,"[4]; C3H10T1/2 cocultured with COS-1 expressing Shh and Hhat, 10 μM, 72h",blocks paracrine Shh signaling; also recorded: reduced to baseline
same,Palmitoylation of Fyn,palmitoylation of Fyn,Neither palmitoylation of H-Ras and Fyn nor myristoylation of c-Src was affected
same,Ki,Hhat,6.9 µM
same,Effect on Shh signaling in SuFu−/− cells,[5],does not affect Shh pathway activation; also recorded: no effect
same,"Shh autoprocessing, steady-state levels of Shh and Hhat, subcellular localization of Shh and Hhat",[6],did not alter
same,Gli-responsive luciferase activation (FL/RL ratio),[1],blocks Gli activation; also recorded: blocked luciferase activation
same,Rescue of the inhibitory effect with SAG or Shh (C24II),"[1]; Shh-transfected NIH 3T3 cells, 10µM RU-SKI 43 with 100nM SAG or 1µg/mL Shh (C24II), 24h",not able to rescue
same,Fatty acylation of Wnt3a by Porcupine,Porcupine; 10 μM,does not inhibit Porcupine; also recorded: no effect
same,half-life,[7],17 min
"CNC1CCC(N(Cc2cccc(-c3ccncc3)c2)C(=O)c2sc3ccccc3c2Cl)CC1 (stereo not shown) [SAG, reference compound]",Gli1 activation in untreated Shh-expressing cells,"[1]; Shh-expressing NIH 3T3 cells, 100nM SAG",neither SAG (Supplementary Fig. 8) nor overexpression of Smo[17] activated Gli1 to levels higher than those achieved with Shh alone
"Cc1cc(-c2ccc(CC(=O)Nc3ccc(-c4cccnc4)cc3)cc2)ccn1 [Wnt C59, reference compound]",Fatty acylation of Wnt3a by Porcupine,Porcupine; 100 nM,blocked radiolabel incorporation
B1,Alkaline phosphatase (AP) activity,"[4]; BMP inhibitor control, concentration not given",no effect
